Test results published in ChEMBL document CHEMBL4837210 (Eur J Med Chem, 2021).

What was measured:
Format in all cases: functional
Bacillus subtilis = assay: Antibacterial activity against penicillin-susceptible Bacillus subtilis ATCC 9372 assessed as bacterial growth inhibition incubated for 24 hrs by CLSI protocol based broth microdilution method
Streptococcus pyogenes [1] = assay: Antibacterial activity against erythromycin-susceptible Streptococcus pyogenes clinical isolate 1 assessed as bacterial growth inhibition incubated for 24 hrs by CLSI protocol based broth microdilution method
Staphylococcus aureus [2] = assay: Antibacterial activity against Staphylococcus aureus assessed as inhibition of bacterial growth measured by broth microdilution method; settings: time 24 hrs
How it was run: (§1)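 Broth microdilution in Mueller Hinton broth. A 0.5 McFarland suspension was diluted tenfold, giving an inoculum of 1.5 × 10⁷ cfu/mL. This was added to 2-fold serial compound dilutions from […]. Plates were incubated aerobically at 37 °C for 24 h. MIC was the lowest concentration with no visible turbidity.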

[3] = tested on: Staphylococcus epidermidis; assay: Antibacterial activity against penicillin-resistant Staphylococcus epidermidis assessed as inhibition of bacterial growth measured by broth microdilution method; settings: time 24 hrs
Streptococcus pyogenes [4] = assay: Antibacterial activity against erythromycin-resistant Streptococcus pyogenes 2 assessed as bacterial growth inhibition incubated for 24 hrs by CLSI protocol based broth microdilution method
Staphylococcus aureus [5] = assay: Antibacterial activity against penicillin-resistant Staphylococcus aureus assessed as inhibition of bacterial growth measured by broth microdilution method; settings: time 24 hrs
How it was run: (§2)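 Broth microdilution MIC. A 0.5 McFarland suspension was diluted 10-fold and added at 1.5 × 10⁷ cfu/mL to 2-fold dilutions (0.125–64) in Mueller Hinton broth. Incubated aerobically 24 h at 37 °C. MIC was the lowest concentration with no visible turbidity.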

Bacillus pumilus = assay: Antibacterial activity against penicillin-susceptible Bacillus pumilus CMCC 63202 assessed as bacterial growth inhibition by broth dilution method; settings: time 24 hrs; how it was run: as §1
Staphylococcus aureus [6] = assay: Antibacterial activity against methicillin-resistant Staphylococcus aureus ATCC 43300 assessed as inhibition of bacterial growth by broth microdilution method; settings: time 24 hrs; how it was run: as §2
Pseudomonas aeruginosa = assay: Antibacterial activity against penicillin-susceptible Pseudomonas aeruginosa ATCC27853 assessed as bacterial growth inhibition incubated for 24 hrs by CLSI protocol based broth microdilution method
Escherichia coli = assay: Antibacterial activity against penicillin-susceptible Escherichia coli ATCC 25922 assessed as inhibition of bacterial growth measured by broth microdilution method; settings: time 24 hrs; how it was run: as §1
Staphylococcus aureus [7] = assay: Antibacterial activity against erythromycin-susceptible Staphylococcus aureus ATCC 25923 assessed as bacterial growth inhibition incubated for 24 hrs by CLSI protocol based broth microdilution method

Row | Structure (SMILES) | MIC (Bacillus subtilis) [µg/mL] | MIC (Streptococcus pyogenes [1]) [µg/mL] | MIC (Staphylococcus aureus [2]) [µg/mL] | MIC [3] [µg/mL] | MIC (Streptococcus pyogenes [4]) [µg/mL] | MIC (Staphylococcus aureus [5]) [µg/mL] | MIC (Bacillus pumilus) [µg/mL] | MIC (Staphylococcus aureus [6]) [µg/mL] | MIC (Pseudomonas aeruginosa) [µg/mL] | MIC (Escherichia coli) [µg/mL] | MIC (Staphylococcus aureus [7]) [µg/mL]
1 | C[n+]1c2ccccc2c(Nc2ccncn2)c2ccccc21.[Cl-] | 16 | > 64 | 32 | > 64 | > 64 | > 64 | 64 | 32 | > 64 | > 64 | 16
2 | C[n+]1c2ccccc2c(Nc2ccc(Cl)cc2Cl)c2ccccc21.[Cl-] | > 64 | > 64 | > 64 | > 64 | > 64 | – | > 64 | > 64 | > 64 | > 64 | > 64
3 | C[n+]1c2ccccc2c(-c2ccccc2)c2ccccc21.[I-] | 16 | 8 | 8 | > 64 | 32 | > 64 | 32 | > 64 | > 64 | > 64 | 2
4 | C[n+]1c2ccccc2c(/C=C/c2ccc(-c3ccccc3)cc2)c2ccccc21.[I-] | 1 | 0.5 | 1 | 2 | 0.5 | 4 | 2 | 2 | > 64 | 32 | 0.5
5 | CC(C)Nc1c2ccccc2[n+](C)c2ccccc12.[Cl-] | > 64 | > 64 | > 64 | > 64 | > 64 | – | > 64 | > 64 | > 64 | > 64 | > 64
6 | Cc1ccccc1-c1c2ccccc2[n+](C)c2ccccc12.[I-] | 32 | 64 | 64 | > 64 | > 64 | > 64 | > 64 | > 64 | > 64 | > 64 | 8
7 | C[n+]1c2ccccc2c(/C=C/c2ccc(Cl)cc2)c2ccccc21.[I-] | 2 | 1 | 2 | 2 | 1 | 4 | 1 | 2 | > 64 | > 64 | 1
8 | C[n+]1c2ccccc2c(Nc2ccc(F)cc2F)c2ccccc21.[Cl-] | > 64 | > 64 | > 64 | > 64 | > 64 | – | > 64 | > 64 | > 64 | > 64 | > 64
9 | COc1ccccc1/C=C/c1c2ccccc2[n+](C)c2ccccc12.[I-] | 1 | 0.25 | 1 | 8 | 0.5 | 16 | 2 | 4 | > 64 | > 64 | 0.25
10 | C[n+]1c2ccccc2c(Nc2ccccc2-c2ccccc2)c2ccccc21.[Cl-] | > 64 | > 64 | > 64 | > 64 | > 64 | – | > 64 | > 64 | > 64 | > 64 | > 64
11 | C[n+]1c2ccccc2c(/C=C/c2ccc(F)cc2)c2ccccc21.[I-] | 2 | 0.5 | 2 | 8 | 0.5 | 16 | 2 | 8 | > 64 | > 64 | 1
12 | CCOc1ccc(C#Cc2c3ccccc3[n+](C)c3ccccc23)cc1.[I-] | 4 | 16 | 4 | 8 | 8 | 8 | 4 | 4 | > 64 | > 64 | 4
13 | C[n+]1c2ccccc2c(-n2cccc2)c2ccccc21.[Cl-] | 64 | 16 | 64 | > 64 | 64 | 64 | 64 | > 64 | > 64 | > 64 | 32
14 | COc1ccccc1Nc1c2ccccc2[n+](C)c2ccccc12.[Cl-] | > 64 | > 64 | > 64 | > 64 | > 64 | – | > 64 | > 64 | > 64 | > 64 | > 64
